The source made the active and inactive calls. The calls are words filed in the database; no cut-off is given here.
How the values were obtained:
[1] = biological target: T1, Amyloid-beta precursor protein (Homo sapiens, UniProt P05067); experiment: Displacement of [125I]IMPY from amyloid beta (1 to 40) (unknown origin) after 2 hrs by gamma counting analysis
Procedure, shortened: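 Incubation was 2 h at 37 °C. Bound and free fractions were separated by filtration through GF/B filters, followed by ice-cold PBS washes and counting. IC50 came from displacement curves of three independent experiments, done in duplicate. Ki was obtained by Cheng-Prusoff.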

[2] = biological target: T1, Amyloid-beta precursor protein; experiment: Binding affinity to beta amyloid-containing senile plaques of Alzheimer's disease patient at 50 uM after 20 mins by thioflavin-S staining-based fluorescence microscopic analysis
Procedure, shortened: (§1)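 Paraffin sections of postmortem AD brain were dewaxed in xylene, passed through graded ethanol, then rinsed in water and 0.01 M PBS at pH 7.4. Sections were immersed in cold ligand (50 in 30% EtOH/0.1 M PBS) for 20 min and differentiated in 50% EtOH for 10 min. Adjacent sections were stained with ThS (1%, 5 min) and differentiated in 70% EtOH. Sections were then PBS-washed, mounted in 80% glycerin and imaged by fluorescence microscopy.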

[3] = biological target: Microtubule-associated protein tau (Homo sapiens) (UniProt P10636); experiment: Binding affinity to hyperphosphorylated tau protein-containing neurofibrillary tangles of Alzheimer's disease patient at 50 uM after 20 mins by thioflavin-S staining-based fluorescence microscopic analysis; procedure, shortened: as §1
Brain [4] = experiment: Ratio of drug level in ICR mouse brain measured at 60 mins to drug level in ICR mouse brain measured at 2 mins; format: ADME; details: in vivo
Procedure, shortened: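 Brain uptake (%ID/g) at 60 min was divided by uptake at 2 min after intravenous injection into normal ICR mice, n=5 per time point. Brain radioactivity was gamma counted and normalised to a 1% injected-dose standard.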

Kidney [5] = experiment: Biodistribution in ICR mouse kidney at 2 uCi, iv measured at 2 hrs by gamma counting analysis; format: ADME, organism-based; details: in vivo
Procedure, shortened: (§2)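 The radioiodinated ligand was given intravenously to normal ICR mice, n=5 per time point. Mice were euthanized at 2, 10, 30, 60 and 120 min, and organs were removed and weighed. Radioactivity was gamma counted. %ID/g was calculated as counts per gram of tissue divided by counts of 1% of the injected dose, taken from a 100-fold diluted aliquot.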

Lung [6] = experiment: Biodistribution in ICR mouse lung at 2 uCi, iv measured at 2 hrs by gamma counting analysis; format: ADME, organism-based; details: in vivo; procedure, shortened: as §2
Spleen [7] = experiment: Biodistribution in ICR mouse spleen at 2 uCi, iv measured at 2 hrs by gamma counting analysis; format: ADME, organism-based; details: in vivo; procedure, shortened: as §2
Liver [8] = experiment: Biodistribution in ICR mouse liver at 2 uCi, iv measured at 2 hrs by gamma counting analysis; format: ADME, organism-based; details: in vivo; procedure, shortened: as §2
Heart [9] = experiment: Biodistribution in ICR mouse heart at 2 uCi, iv measured at 2 hrs by gamma counting analysis; format: ADME, organism-based; details: in vivo; procedure, shortened: as §2
Brain [10] = experiment: Biodistribution in ICR mouse brain at 2 uCi, iv measured at 2 hrs by gamma counting analysis; format: ADME, organism-based; details: in vivo; procedure, shortened: as §2
Blood [11] = experiment: Biodistribution in ICR mouse blood at 2 uCi, iv measured at 2 hrs by gamma counting analysis; format: ADME, organism-based; details: in vivo; procedure, shortened: as §2
Kidney [12] = experiment: Biodistribution in ICR mouse kidney at 2 uCi, iv measured at 1 hr by gamma counting analysis; format: ADME, organism-based; details: in vivo; procedure, shortened: as §2
Lung [13] = experiment: Biodistribution in ICR mouse lung at 2 uCi, iv measured at 1 hr by gamma counting analysis; format: ADME, organism-based; details: in vivo; procedure, shortened: as §2
Spleen [14] = experiment: Biodistribution in ICR mouse spleen at 2 uCi, iv measured at 1 hr by gamma counting analysis; format: ADME, organism-based; details: in vivo; procedure, shortened: as §2
Liver [15] = experiment: Biodistribution in ICR mouse liver at 2 uCi, iv measured at 1 hr by gamma counting analysis; format: ADME, organism-based; details: in vivo; procedure, shortened: as §2
Heart [16] = experiment: Biodistribution in ICR mouse heart at 2 uCi, iv measured at 1 hr by gamma counting analysis; format: ADME, organism-based; details: in vivo; procedure, shortened: as §2
Brain [17] = experiment: Biodistribution in ICR mouse brain at 2 uCi, iv measured at 1 hr by gamma counting analysis; format: ADME, organism-based; details: in vivo; procedure, shortened: as §2
Blood [18] = experiment: Biodistribution in ICR mouse blood at 2 uCi, iv measured at 1 hr by gamma counting analysis; format: ADME, organism-based; details: in vivo; procedure, shortened: as §2
Kidney [19] = experiment: Biodistribution in ICR mouse kidney at 2 uCi, iv measured at 30 mins by gamma counting analysis; format: ADME, organism-based; details: in vivo, 0.5 h; procedure, shortened: as §2
Lung [20] = experiment: Biodistribution in ICR mouse lung at 2 uCi, iv measured at 30 mins by gamma counting analysis; format: ADME, organism-based; details: in vivo, 0.5 h; procedure, shortened: as §2
Spleen [21] = experiment: Biodistribution in ICR mouse spleen at 2 uCi, iv measured at 30 mins by gamma counting analysis; format: ADME, organism-based; details: in vivo, 0.5 h; procedure, shortened: as §2
Liver [22] = experiment: Biodistribution in ICR mouse liver at 2 uCi, iv measured at 30 mins by gamma counting analysis; format: ADME, organism-based; details: in vivo, 0.5 h; procedure, shortened: as §2
Heart [23] = experiment: Biodistribution in ICR mouse heart at 2 uCi, iv measured at 30 mins by gamma counting analysis; format: ADME, organism-based; details: in vivo, 0.5 h; procedure, shortened: as §2
Brain [24] = experiment: Biodistribution in ICR mouse brain at 2 uCi, iv measured at 30 mins by gamma counting analysis; format: ADME, organism-based; details: in vivo, 0.5 h; procedure, shortened: as §2
Blood [25] = experiment: Biodistribution in ICR mouse blood at 2 uCi, iv measured at 30 mins by gamma counting analysis; format: ADME, organism-based; details: in vivo, 0.5 h; procedure, shortened: as §2
Kidney [26] = experiment: Biodistribution in ICR mouse kidney at 2 uCi, iv measured at 10 mins by gamma counting analysis; format: ADME, organism-based; details: in vivo; procedure, shortened: as §2
Lung [27] = experiment: Biodistribution in ICR mouse lung at 2 uCi, iv measured at 10 mins by gamma counting analysis; format: ADME, organism-based; details: in vivo; procedure, shortened: as §2
Spleen [28] = experiment: Biodistribution in ICR mouse spleen at 2 uCi, iv measured at 10 mins by gamma counting analysis; format: ADME, organism-based; details: in vivo; procedure, shortened: as §2
Liver [29] = experiment: Biodistribution in ICR mouse liver at 2 uCi, iv measured at 10 mins by gamma counting analysis; format: ADME, organism-based; details: in vivo; procedure, shortened: as §2
Heart [30] = experiment: Biodistribution in ICR mouse heart at 2 uCi, iv measured at 10 mins by gamma counting analysis; format: ADME, organism-based; details: in vivo; procedure, shortened: as §2
Brain [31] = experiment: Biodistribution in ICR mouse brain at 2 uCi, iv measured at 10 mins by gamma counting analysis; format: ADME, organism-based; details: in vivo; procedure, shortened: as §2
Blood [32] = experiment: Biodistribution in ICR mouse blood at 2 uCi, iv measured at 10 mins by gamma counting analysis; format: ADME, organism-based; details: in vivo; procedure, shortened: as §2
Kidney [33] = experiment: Biodistribution in ICR mouse kidney at 2 uCi, iv measured at 2 mins by gamma counting analysis; format: ADME, organism-based; details: in vivo; procedure, shortened: as §2
Spleen [34] = experiment: Biodistribution in ICR mouse spleen at 2 uCi, iv measured at 2 mins by gamma counting analysis; format: ADME, organism-based; details: in vivo; procedure, shortened: as §2
Lung [35] = experiment: Biodistribution in ICR mouse lung at 2 uCi, iv measured at 2 mins by gamma counting analysis; format: ADME, organism-based; details: in vivo; procedure, shortened: as §2
Liver [36] = experiment: Biodistribution in ICR mouse liver at 2 uCi, iv measured at 2 mins by gamma counting analysis; format: ADME, organism-based; details: in vivo; procedure, shortened: as §2
Heart [37] = experiment: Biodistribution in ICR mouse heart at 2 uCi, iv measured at 2 mins by gamma counting analysis; format: ADME, organism-based; details: in vivo; procedure, shortened: as §2
Brain [38] = experiment: Biodistribution in ICR mouse brain at 2 uCi, iv measured at 2 mins by gamma counting analysis; format: ADME, organism-based; details: in vivo; procedure, shortened: as §2
Blood [39] = experiment: Biodistribution in ICR mouse blood at 2 uCi, iv measured at 2 mins by gamma counting analysis; format: ADME, organism-based; details: in vivo; procedure, shortened: as §2

T1 sequence (P05067 whole entry): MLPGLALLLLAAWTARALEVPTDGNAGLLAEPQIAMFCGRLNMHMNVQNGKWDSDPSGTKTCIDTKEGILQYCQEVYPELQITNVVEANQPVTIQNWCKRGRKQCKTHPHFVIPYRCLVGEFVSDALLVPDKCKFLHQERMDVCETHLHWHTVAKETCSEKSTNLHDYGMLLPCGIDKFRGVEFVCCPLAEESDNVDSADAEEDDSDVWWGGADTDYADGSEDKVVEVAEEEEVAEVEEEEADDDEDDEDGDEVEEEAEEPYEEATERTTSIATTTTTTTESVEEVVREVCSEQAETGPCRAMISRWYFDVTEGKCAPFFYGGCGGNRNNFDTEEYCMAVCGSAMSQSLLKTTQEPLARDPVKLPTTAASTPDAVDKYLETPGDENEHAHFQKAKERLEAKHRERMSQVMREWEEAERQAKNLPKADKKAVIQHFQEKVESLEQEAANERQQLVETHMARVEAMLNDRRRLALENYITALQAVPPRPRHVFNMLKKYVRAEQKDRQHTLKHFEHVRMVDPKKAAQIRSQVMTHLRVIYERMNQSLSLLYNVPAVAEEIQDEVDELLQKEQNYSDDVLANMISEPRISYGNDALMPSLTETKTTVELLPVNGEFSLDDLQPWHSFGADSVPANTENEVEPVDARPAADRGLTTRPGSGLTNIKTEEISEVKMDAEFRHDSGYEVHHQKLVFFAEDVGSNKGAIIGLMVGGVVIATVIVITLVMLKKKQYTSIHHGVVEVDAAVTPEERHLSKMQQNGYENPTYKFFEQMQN
Sequence of Microtubule-associated protein tau (Homo sapiens) (P10636 whole entry): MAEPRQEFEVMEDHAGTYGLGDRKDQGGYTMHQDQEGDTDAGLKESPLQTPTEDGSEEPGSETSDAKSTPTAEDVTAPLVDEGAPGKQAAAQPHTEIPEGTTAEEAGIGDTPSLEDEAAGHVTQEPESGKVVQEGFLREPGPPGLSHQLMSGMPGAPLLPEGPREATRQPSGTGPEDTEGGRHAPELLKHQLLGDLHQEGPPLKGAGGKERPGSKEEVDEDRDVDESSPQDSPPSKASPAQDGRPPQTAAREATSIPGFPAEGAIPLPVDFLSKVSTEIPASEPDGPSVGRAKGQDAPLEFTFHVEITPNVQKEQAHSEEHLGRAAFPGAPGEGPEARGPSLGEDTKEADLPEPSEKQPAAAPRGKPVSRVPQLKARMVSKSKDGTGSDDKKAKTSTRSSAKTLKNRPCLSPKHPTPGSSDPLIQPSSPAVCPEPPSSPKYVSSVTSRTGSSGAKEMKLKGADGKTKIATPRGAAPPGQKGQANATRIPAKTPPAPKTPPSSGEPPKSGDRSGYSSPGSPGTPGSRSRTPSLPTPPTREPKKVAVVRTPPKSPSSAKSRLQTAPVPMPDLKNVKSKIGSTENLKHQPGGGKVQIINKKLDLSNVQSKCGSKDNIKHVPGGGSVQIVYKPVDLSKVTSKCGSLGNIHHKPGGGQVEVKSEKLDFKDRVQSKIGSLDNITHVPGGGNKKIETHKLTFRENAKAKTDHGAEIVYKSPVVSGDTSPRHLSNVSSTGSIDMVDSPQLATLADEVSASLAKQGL

O=C1/C(=C/c2ccccc2)COc2ccc(Br)cc21
Ki [1]: 104 nM

COc1ccc(/C=C2\COc3ccc(Br)cc3C2=O)cc1
Ki [1]: 9.98 nM

CN(C)c1ccc(/C=C2\COc3ccc(Br)cc3C2=O)cc1Br
Ki [1]: 25.5 nM

COc1cc(/C=C2\COc3ccc(Br)cc3C2=O)ccc1O
Ki [1]: 432 nM

Nc1ccc(/C=C2\COc3ccc(Br)cc3C2=O)cc1
Ki [1]: 63.6 nM

O=C1/C(=C/c2ccc(Br)cc2)COc2ccc(Br)cc21
Ki [1]: 144 nM

O=C1/C(=C/c2ccc(O)cc2)COc2ccc(Br)cc21
Ki [1]: 103 nM

COc1ccc(/C=C2\COc3ccc(Br)cc3C2=O)cc1OC
Ki [1]: 54.2 nM

CN(C)c1ccc(/C=C2\COc3ccc(Br)cc3C2=O)cc1
Activity [2]: Active | Ki [1]: 9.1 nM | Activity [3]: inactive

O=C1/C(=C/c2ccc([N+](=O)[O-])cc2)COc2ccc(Br)cc21
Ki [1]: 108 nM

COc1cccc(/C=C2\COc3ccc(Br)cc3C2=O)c1
Ki [1]: 73.5 nM

COc1cc(/C=C2\COc3ccc(Br)cc3C2=O)cc(OC)c1
Ki [1]: 39.2 nM

CN(C)c1ccc(/C=C2\COc3ccc([125I])cc3C2=O)cc1
Ratio (Brain [4]): 6.9% | Drug uptake (Kidney [5]): 1 % ID/g | Drug uptake (Lung [6]): 0.73 % ID/g | Drug uptake (Spleen [7]): 0.35 % ID/g | Drug uptake (Liver [8]): 1.05 % ID/g | Drug uptake (Heart [9]): 0.36 % ID/g | Drug uptake (Brain [10]): 0.1 % ID/g | Drug uptake (Blood [11]): 1.05 % ID/g | Drug uptake (Kidney [12]): 1.42 % ID/g | Drug uptake (Lung [13]): 0.99 % ID/g | Drug uptake (Spleen [14]): 0.4 % ID/g | Drug uptake (Liver [15]): 1.23 % ID/g | Drug uptake (Heart [16]): 0.49 % ID/g | Drug uptake (Brain [17]): 0.18 % ID/g | Drug uptake (Blood [18]): 1.22 % ID/g | Drug uptake (Kidney [19]): 3.36 % ID/g | Drug uptake (Lung [20]): 2.29 % ID/g | Drug uptake (Spleen [21]): 0.7 % ID/g | Drug uptake (Liver [22]): 2.07 % ID/g | Drug uptake (Heart [23]): 0.87 % ID/g | Drug uptake (Brain [24]): 0.32 % ID/g | Drug uptake (Blood [25]): 2.38 % ID/g | Drug uptake (Kidney [26]): 10.88 % ID/g | Drug uptake (Lung [27]): 4.87 % ID/g | Drug uptake (Spleen [28]): 1.27 % ID/g | Drug uptake (Liver [29]): 4.71 % ID/g | Drug uptake (Heart [30]): 1.87 % ID/g | Drug uptake (Brain [31]): 0.83 % ID/g | Drug uptake (Blood [32]): 3.87 % ID/g | Drug uptake (Kidney [33]): 17.89 % ID/g | Drug uptake (Spleen [34]): 2.54 % ID/g | Drug uptake (Lung [35]): 9.33 % ID/g | Drug uptake (Liver [36]): 13.57 % ID/g | Drug uptake (Heart [37]): 4.46 % ID/g | Drug uptake (Brain [38]): 2.61 % ID/g | Drug uptake (Blood [39]): 8.35 % ID/g

— ChEMBL document CHEMBL3124902, “Homoisoflavonoids as potential imaging agents for β-amyloid plaques in Alzheimer's disease” (Eur J Med Chem, 2014)
